# Test results from ChEMBL document CHEMBL1134569, “Synthesis and in vitro and in vivo antimalarial activity of new 4-anilinoquinolines” (J Med Chem, 2001).
# pIC50: −log10 of the molar value. Where “and” joins values, the source holds several entries; their conditions need not be identical. Identical values can stand only once.
# Assays:
# [1] = Cytotoxicity upon MPMs (mouse peritoneal macrophages) at 3.1 uM conc.;NT=No Toxicity
# Procedure, shortened: (§1)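 Mouse peritoneal macrophages harvested 48 h after potato-starch stimulation and seeded at 30000 cells/well. After 24 h, washed and exposed to 2-fold drug dilutions in RPMI + 5% FCS (final DMSO below 0.5%) at 37 °C, 5% CO₂, for 7 days. Toxicity scored microscopically as toxic or not versus untreated controls.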
# [2] = Cytotoxicity upon MRC-5 cells (diploid embryonic lung cell line) at 12.5 uM; format: cell-based, MRC5; settings: human
# Procedure, shortened: (§2)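 MRC-5 human diploid embryonic lung cells seeded at 5000/well, washed after 24 h, then given 2-fold drug dilutions in RPMI + 5% FCS (final DMSO below 0.5%). Incubated at 37 °C, 5% CO₂, for 7 days. MTT read-out at 540 nm, scored as percent absorbance reduction versus untreated controls.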
# [3] = Cytotoxicity upon MRC-5 cells (diploid embryonic lung cell line) at 6.3 uM; format: cell-based, MRC5; settings: human; procedure, shortened: as §2
# Plasmodium falciparum = experiment: Inhibitory activity against chloroquine-resistant Plasmodium falciparum FcB1R; format: functional, organism-based
# [4] = Cytotoxicity upon MPMs (mouse peritoneal macrophages) at 6.3 uM; procedure, shortened: as §1
# [5] = Cytotoxicity upon MPMs (mouse peritoneal macrophages) at 12.5 uM conc.;NT=No Toxicity; procedure, shortened: as §1
# [6] = Cytotoxicity upon MRC-5 cells (diploid embryonic lung cell line) at 3.1 uM; format: cell-based, MRC5; settings: human; procedure, shortened: as §2
# [7] = Cytotoxicity upon MRC-5 cells (diploid embryonic lung cell line) at 32 uM; format: cell-based, MRC5; settings: human; procedure, shortened: as §2
# [8] = Cytotoxicity upon MPMs (mouse peritoneal macrophages) at 32 uM; procedure, shortened: as §1
# [9] = Cytotoxicity upon MRC-5 cells (diploid embryonic lung cell line) at 8 uM; format: cell-based, MRC5; settings: human; procedure, shortened: as §2
# [10] = Cytotoxicity upon MRC-5 cells (diploid embryonic lung cell line) at 1 uM; format: cell-based, MRC5; settings: human; procedure, shortened: as §2
# [11] = Cytotoxicity upon MPMs (mouse peritoneal macrophages) at 8 uM; procedure, shortened: as §1
# [12] = Cytotoxicity upon MPMs (mouse peritoneal macrophages) at 2 uM; procedure, shortened: as §1
SMILES,NT [1],cytotoxicity at 12.5 µM [2] [%],cytotoxicity at 6.3 µM [3] [%],pIC50 (Plasmodium falciparum; Plasmodium falciparum),NT [4],NT [5],cytotoxicity at 3.1 µM [6] [%],cytotoxicity at 32 µM [7] [%],Cytotoxicity [8],cytotoxicity at 8 µM [9] [%],cytotoxicity at 1 µM [10] [%],Cytotoxicity [11],NT [12],pIC50 (Plasmodium falciparum)
O=CNc1cc(CO)cc(Nc2ccnc3cc(Cl)ccc23)c1,Cytotoxicity upon MPMs at 6.3 uM,0,0,6.44,Cytotoxicity upon MPMs at 6.3 uM,Cytotoxicity upon MPMs at 6.3 uM,0,–,–,–,–,–,–,–
O=C(CN1CCCCC1)Nc1cc(CN2CCCC2)cc(Nc2ccnc3cc(Cl)ccc23)c1,–,–,–,8.16,–,–,–,100,Cytotoxicity upon MPMs at 32 uM,100,0,Cytotoxicity upon MPMs at 32 uM,Cytotoxicity upon MPMs at 2 uM,–
O=C(CNCc1ccccc1)Nc1cc(CO)cc(Nc2ccnc3cc(Cl)ccc23)c1,Cytotoxicity upon MPMs at 6.3 uM,0,0,6.72,Cytotoxicity upon MPMs at 6.3 uM,Cytotoxicity upon MPMs at 6.3 uM,0,–,–,–,–,–,–,–
O=C(C[n+]1ccccc1)Nc1cc(CO)cc(Nc2ccnc3cc(Cl)ccc23)c1.[Cl-],Cytotoxicity upon MPMs at 6.3 uM,0,0,6.03,Cytotoxicity upon MPMs at 6.3 uM,Cytotoxicity upon MPMs at 6.3 uM,0,–,–,–,–,–,–,–
O=C(CN1CCCCC1)Nc1cc(CN2CCN(Cc3ccccc3)CC2)cc(Nc2ccnc3cc(Cl)ccc23)c1,–,–,–,7.89,–,–,–,100,Cytotoxicity upon MPMs at 32 uM,100,0,Cytotoxicity upon MPMs at 32 uM,Cytotoxicity upon MPMs at 2 uM,–
O=C(CN1CCCCC1)Nc1cc(CNCc2ccccc2)cc(Nc2ccnc3cc(Cl)ccc23)c1,–,–,–,8.07,–,–,–,100,Cytotoxicity upon MPMs at 32 uM,100,96,Cytotoxicity upon MPMs at 32 uM,Cytotoxicity upon MPMs at 2 uM,–
O=C(CN1CCCCC1)Nc1cc(CN2CCN(CCO)CC2)cc(Nc2ccnc3cc(Cl)ccc23)c1,–,–,–,7.94,–,–,–,100,Cytotoxicity upon MPMs at 32 uM,100,0,Cytotoxicity upon MPMs at 32 uM,Cytotoxicity upon MPMs at 2 uM,–
CC1CCN(CCCCC(=O)Nc2cc(CO)cc(Nc3ccnc4cc(Cl)ccc34)c2)CC1,Cytotoxicity upon MPMs at 6.3 uM,0,0,6.33,Cytotoxicity upon MPMs at 6.3 uM,Cytotoxicity upon MPMs at 6.3 uM,0,–,–,–,–,–,–,–
O=C(CN1CCCCC1)Nc1cc(CNCc2ccc(C(F)(F)F)cc2)cc(Nc2ccnc3cc(Cl)ccc23)c1,–,–,–,8.26,–,–,–,100,Cytotoxicity upon MPMs at 32 uM,100,0,Cytotoxicity upon MPMs at 32 uM,Cytotoxicity upon MPMs at 2 uM,–
O=C(CN1CCSC1)Nc1cc(CO)cc(Nc2ccnc3cc(Cl)ccc23)c1,Cytotoxicity upon MPMs at 6.3 uM,0,0,6.23,Cytotoxicity upon MPMs at 6.3 uM,Cytotoxicity upon MPMs at 6.3 uM,0,–,–,–,–,–,–,–
CN1CCN(Cc2cc(NC(=O)CN3CCCCC3)cc(Nc3ccnc4cc(Cl)ccc34)c2)CC1,–,–,–,8.12,–,–,–,83,Cytotoxicity upon MPMs at 32 uM,80,0,Cytotoxicity upon MPMs at 32 uM,Cytotoxicity upon MPMs at 2 uM,–
CC1CCN(CCCCCC(=O)Nc2cc(CO)cc(Nc3ccnc4cc(Cl)ccc34)c2)CC1,Cytotoxicity upon MPMs at 6.3 uM,0,0,6.52,Cytotoxicity upon MPMs at 6.3 uM,Cytotoxicity upon MPMs at 6.3 uM,0,–,–,–,–,–,–,–
O=C(CN1CCCCC1)Nc1cc(CN2CCN(Cc3ccc(Cl)cc3)CC2)cc(Nc2ccnc3cc(Cl)ccc23)c1,–,–,–,7.94,–,–,–,100,Cytotoxicity upon MPMs at 32 uM,100,0,Cytotoxicity upon MPMs at 32 uM,Cytotoxicity upon MPMs at 2 uM,–
O=C(CN1CCCCC1)Nc1cc(CN2CCN(Cc3ccc([N+](=O)[O-])cc3)CC2)cc(Nc2ccnc3cc(Cl)ccc23)c1,–,–,–,7.88,–,–,–,100,Cytotoxicity upon MPMs at 32 uM,99,0,Cytotoxicity upon MPMs at 32 uM,Cytotoxicity upon MPMs at 2 uM,–
O=C(CN1CCCCC1)Nc1cc(CNCCN2CCCC2)cc(Nc2ccnc3cc(Cl)ccc23)c1,–,–,–,7.99,–,–,–,100,Cytotoxicity upon MPMs at 32 uM,100,–,–,Cytotoxicity upon MPMs at 2 uM,8.18 and 8.10
COc1ccc(CN2CCN(Cc3cc(NC(=O)CN4CCCCC4)cc(Nc4ccnc5cc(Cl)ccc45)c3)CC2)cc1,–,–,–,7.96,–,–,–,100,Cytotoxicity upon MPMs at 32 uM,100,50,Cytotoxicity upon MPMs at 32 uM,Cytotoxicity upon MPMs at 2 uM,–
O=C(CN1CCCCC1)Nc1cc(CN2CCC(O)CC2)cc(Nc2ccnc3cc(Cl)ccc23)c1,–,–,–,8.19,–,–,–,100,Cytotoxicity upon MPMs at 32 uM,100,0,Cytotoxicity upon MPMs at 32 uM,Cytotoxicity upon MPMs at 2 uM,–
O=C(CN1CCc2ccccc2C1)Nc1cc(CO)cc(Nc2ccnc3cc(Cl)ccc23)c1,–,0,0,5.84,–,–,0,–,–,–,–,–,–,–
O=C(CN1CCCCC1)Nc1cc(CNc2ccccc2)cc(Nc2ccnc3cc(Cl)ccc23)c1,–,–,–,7.67,–,–,–,100,Cytotoxicity upon MPMs at 32 uM,100,0,Cytotoxicity upon MPMs at 32 uM,Cytotoxicity upon MPMs at 2 uM,–
O=C(CNCc1ccc(Cl)cc1)Nc1cc(CO)cc(Nc2ccnc3cc(Cl)ccc23)c1,–,0,0,6.07,–,–,0,–,–,–,–,–,–,–
O=C(CN1CCC(O)CC1)Nc1cc(CO)cc(Nc2ccnc3cc(Cl)ccc23)c1,–,0,0,5.98,–,–,0,–,–,–,–,–,–,–
O=C(CN1CCCCC1)Nc1cc(CNC(c2ccccc2)c2ccccc2)cc(Nc2ccnc3cc(Cl)ccc23)c1,–,–,–,8.04,–,–,–,100,Cytotoxicity upon MPMs at 32 uM,100,0,Cytotoxicity upon MPMs at 32 uM,Cytotoxicity upon MPMs at 2 uM,–
O=C(CN1CCCCC1)Nc1cc(CN2CCN(Cc3ccc4c(c3)OCO4)CC2)cc(Nc2ccnc3cc(Cl)ccc23)c1,–,–,–,8.16,–,–,–,100,Cytotoxicity upon MPMs at 32 uM,99,86,Cytotoxicity upon MPMs at 32 uM,Cytotoxicity upon MPMs at 2 uM,–
CC(C)(C)NCc1cc(NC(=O)CN2CCCCC2)cc(Nc2ccnc3cc(Cl)ccc23)c1,–,–,–,8.43,–,–,–,100,Cytotoxicity upon MPMs at 32 uM,100,0,Cytotoxicity upon MPMs at 32 uM,Cytotoxicity upon MPMs at 2 uM,–
O=C(CN1CCCCC1)Nc1cc(CN2CCN(c3ccccc3)CC2)cc(Nc2ccnc3cc(Cl)ccc23)c1,–,–,–,8.26,–,–,–,100,Cytotoxicity upon MPMs at 32 uM,100,0,Cytotoxicity upon MPMs at 32 uM,Cytotoxicity upon MPMs at 2 uM,–
CN(C)CCN(C)Cc1cc(NC(=O)CN2CCCCC2)cc(Nc2ccnc3cc(Cl)ccc23)c1,–,–,–,8.30,–,–,–,100,Cytotoxicity upon MPMs at 32 uM,100,43,Cytotoxicity upon MPMs at 32 uM,Cytotoxicity upon MPMs at 2 uM,–
O=C(CN1CCCCC1)Nc1cc(CN2CCN(C(c3ccccc3)c3ccccc3)CC2)cc(Nc2ccnc3cc(Cl)ccc23)c1,–,–,–,7.90,–,–,–,98,Cytotoxicity upon MPMs at 32 uM,97,87,Cytotoxicity upon MPMs at 32 uM,Cytotoxicity upon MPMs at 2 uM,–
